Rows were chosen to be rich in hits. Some 3.8% of all compounds tested hit in one or more screens of this group.
CHO parental Ca = counter-screen: ATP calcium response change in parental CHO cells | AID 463079 | actives 0.63% (n = 330,000) | parental CHO-K1, ATP-induced calcium, Fluo-8 fluorescence | inhibition, % at 5.6 µM;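 active = inhibition above that plate's mean sample inhibition plus 3 SD, cut at about 26% in these data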
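Assay system: untransfected parental CHO cell line. Also added: ATP agonist challenge. Dosing: one dose, 5.6 µM nominal. Measured by: Fluo-8 fluorescence. Read-out: % inhibition. Benchmarks: ATP wells versus no-ATP DMSO wells. Repeats: no replicates.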
GPR7 antagonist = human neuropeptides B/W receptor 1 antagonism | actives 1.1% (n = 290,000) | P48145 | inhibition, % at 4.4 µM | GPR7-expressing cells, fluorescence antagonist assay | AID 1861; in the data active = inhibition above about 16%, passing the limit was not always enough;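 also: cells stimulated with the agonist NPW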
OX1R antag-1 = blocks the human orexin 1 receptor. O43613. AID 434989. inhibition, % at 5 µM. CHO/OX1R cells, Fluo-8 calcium fluorescence, orexin A. actives 0.43% (n = 330,000);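 active = inhibition above its plate's threshold, mean inhibition of all tested compounds on the plate plus 3 SD, cut at about 37% in these data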
Target sequence (O43613 whole entry, looked up): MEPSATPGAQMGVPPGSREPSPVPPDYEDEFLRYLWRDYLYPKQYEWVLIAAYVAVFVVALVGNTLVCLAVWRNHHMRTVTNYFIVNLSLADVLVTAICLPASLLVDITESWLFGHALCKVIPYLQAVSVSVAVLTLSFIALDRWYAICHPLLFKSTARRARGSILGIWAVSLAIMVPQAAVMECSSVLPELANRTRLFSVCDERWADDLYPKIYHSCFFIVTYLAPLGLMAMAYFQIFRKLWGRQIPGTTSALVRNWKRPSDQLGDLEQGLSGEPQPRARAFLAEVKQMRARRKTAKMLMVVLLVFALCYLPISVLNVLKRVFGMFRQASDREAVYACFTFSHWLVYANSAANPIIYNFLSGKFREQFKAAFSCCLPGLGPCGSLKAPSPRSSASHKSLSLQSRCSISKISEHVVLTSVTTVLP
OX1R antag-2 = OX1R (human) antagonism; O43613; OX1R-expressing cells, FRET antagonist read-out; inhibition, % at 6.6 µM; actives 1.8% (n = 330,000); AID 485270; in the data active = inhibition mostly above about 38%, no sharp cut-off; inactive = mostly below about 40%
MPTP inh = blocks calcium-induced mitochondrial swelling. inhibition, % at 10 µM. isolated mouse mitochondria, Ca2+ swelling absorbance, 30 min. actives 1.4% (n = 360,000);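 active = inhibition of 50% or more, scaled per plate between neutral and stimulator controls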
OX1R Fluo8 conf = OX1R (human) antagonism, confirmed. shares compounds with OX1R antag-1. CHO/OX1R cells, orexin A calcium Fluo-8 fluorescence. inhibition, % at 5 µM. actives 38% (n = 1,100); in the data active = inhibition above about 29%
CHO Ca triplic = counter-screen: parental CHO calcium response change, triplicate; parental CHO-K1, ATP-induced calcium, Fluo-8 fluorescence; actives 9.3% (n = 1,100); inhibition, % at 5.6 µM; shares compounds with OX1R antag-1;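 active = inhibition above a per-plate limit, the mean inhibition of that plate's test compounds plus 3 SD, cut at about 25% in these data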
OX1R HTRF conf = OX1R (human) antagonism, HTRF confirmed; OX1R-expressing cells, HTRF antagonist assay; inhibition, % at 6.6 µM; shares compounds with OX1R antag-2; actives 49% (n = 1,800); in the data active = inhibition above about 55%;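 also: CHO cells expressing OX1R stimulated with orexin A at about EC80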
CHO-K1 HTRF = counter-screen for OX1R antagonists: effect in parental CHO-K1 cells; shares compounds with OX1R antag-2; HTRF counterscreen; inhibition, % at 6.6 µM; actives 48% (n = 1,800); AID 493232; in the data active = inhibition above about 17%
Rh123 counter = membrane potential counter-screen of mitochondrial pore inhibitors; actives 78% (n = 5,000); shares compounds with MPTP inh; inhibition, % at 10 µM; isolated mitochondria, Rhodamine 123 fluorescence; AID 624504; in the data active = inhibition above about 22%
A number is an active result.

Results for O=C(C1CCCN1S(=O)(=O)c1cccc2cccnc12)N1CCn2c1nc1ccccc12 (configuration not stated) ?
CHO parental Ca: inactive; GPR7 antagonist: inactive; OX1R antag-1: 45; OX1R antag-2: 96; MPTP inh: inactive; OX1R Fluo8 conf: 53; CHO Ca triplic: inactive; OX1R HTRF conf: 90; CHO-K1 HTRF: inactive

How did CCn1c(SCC(=O)Nc2ccc3c(c2)c2ccccc2n3CC)nnc1-c1ccco1 do in these assays?
CHO parental Ca: inactive; GPR7 antagonist: inactive; OX1R antag-1: 64; OX1R antag-2: 81; MPTP inh: inactive; OX1R Fluo8 conf: 35; CHO Ca triplic: inactive; OX1R HTRF conf: 83; CHO-K1 HTRF: inactive

What do the screens show for `Cc1cccc(NC(=S)NC2CCSc3ccccc32)c1` (configuration not stated)?
CHO parental Ca: inactive; GPR7 antagonist: inactive; OX1R antag-1: inactive; OX1R antag-2: inactive; MPTP inh: inactive

What do the screens show for `O=C(Cc1csc(Nc2nc(=S)[nH]c3ccccc23)n1)N1CCN(c2cccc(C(F)(F)F)c2)CC1`?
CHO parental Ca: inactive; GPR7 antagonist: inactive; OX1R antag-1: inactive; OX1R antag-2: inactive; MPTP inh: inactive

What do the screens show for `CC1CCCC(C)N1C(=O)CSc1nnnn1-c1cccc2c1CCCC2` (configuration not stated)?
CHO parental Ca: inactive; GPR7 antagonist: inactive; OX1R antag-1: inactive; OX1R antag-2: inactive; MPTP inh: inactive

What do the screens show for `CCC(Oc1ccccc1)C(=O)N1CCN(S(=O)(=O)c2ccccc2)CC1` (configuration not stated)?
CHO parental Ca: inactive; OX1R antag-1: inactive; OX1R antag-2: inactive; MPTP inh: inactive

Results for Cc1ccc(-n2cccn2)c([C@@H]2C[C@H]3CN(C)C(=O)[C@]34CCCN24)c1 ?
CHO parental Ca: inactive; GPR7 antagonist: inactive; OX1R antag-1: inactive; OX1R antag-2: inactive; MPTP inh: inactive

What do the screens show for `CCOC(=O)N1CCN(C(=O)COC(=O)c2ccc(N(C)C)cc2)CC1`?
CHO parental Ca: inactive; OX1R antag-1: inactive; OX1R antag-2: inactive; MPTP inh: inactive

Results for CCc1ccc(CN2CCC(n3nccc3NC(=O)Cc3ccccc3)CC2)o1 ?
GPR7 antagonist: inactive; MPTP inh: inactive

How did Cc1ccc(CCNC(=O)CN(c2ccc(C)cc2)S(=O)(=O)c2c(C)noc2C)cc1 do in these assays?
CHO parental Ca: inactive; GPR7 antagonist: inactive; OX1R antag-1: 59.6; OX1R antag-2: 79.9; MPTP inh: inactive; OX1R Fluo8 conf: 29.5; CHO Ca triplic: inactive; OX1R HTRF conf: 79.7; CHO-K1 HTRF: inactive

What do the screens show for `COc1ccc(NC(=O)CN(C)S(=O)(=O)c2ccc3[nH]c(=O)oc3c2)cc1`?
CHO parental Ca: inactive; GPR7 antagonist: inactive; OX1R antag-1: inactive; OX1R antag-2: 56; MPTP inh: inactive; OX1R Fluo8 conf: inactive; CHO Ca triplic: inactive; OX1R HTRF conf: inactive; CHO-K1 HTRF: inactive

What do the screens show for `CCn1c(SCC(=O)Nc2ccc3c(c2)oc2ccccc23)nnc1-c1ccc(N)cc1`?
CHO parental Ca: inactive; GPR7 antagonist: inactive; OX1R antag-1: inactive; OX1R antag-2: 84; MPTP inh: inactive; OX1R Fluo8 conf: 37; CHO Ca triplic: inactive; OX1R HTRF conf: inactive; CHO-K1 HTRF: inactive

How did CC(C)N(C)c1ncnc2c1ncn2[C@H]1CN(Cc2ccc(Cl)cc2)C[C@@H](CO)O1 do in these assays?
MPTP inh: inactive

What do the screens show for `COc1ccccc1C(=O)Nc1ccc2nc3n(c(=O)c2c1)CCCC3`?
CHO parental Ca: inactive; GPR7 antagonist: inactive; OX1R antag-1: inactive; OX1R antag-2: 95; MPTP inh: inactive; OX1R Fluo8 conf: 31; CHO Ca triplic: inactive; OX1R HTRF conf: 97; CHO-K1 HTRF: inactive
